Experimental data as given in ChEMBL document CHEMBL5584302, “Exploration of Hydrazide-Based HDAC8 PROTACs for the Treatment of Hematological Malignancies and Solid Tumors” (J Med Chem, 2024).
The source made the active and inactive calls. The rule behind the calls is not given here.

Legend:
HCT-116 [1] = assay: Effect on Ac-tubulin level in human HCT-116 cells at 0.33 to 0.11 uM incubated for 6 hrs by Western blot analysis; type: functional, cell-based; conditions: dose 0.33-0.11 µM
Summary of the method: (§1)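 Cells were exposed to the compound for 6 h. Acetylated tubulin was detected by Western blot, with GAPDH as the loading control.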

THP-1 [2] = assay: Upregulation of Ac-HH3 level in human THP-1 cells at 1.1 to 3.3 uM measured after 24 hrs by Western blot analysis; type: functional, cell-based; conditions: dose 1.1-3.3 µM
Summary of the method: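 THP-1 cells were exposed to the compound at the indicated concentrations for 24 h, then immunoblotted for Ac-HH3, Ac-SMC3, Ac-tubulin and HDAC8 with GAPDH as loading control. Band intensities were quantified and normalized to the DMSO-treated group. Data are mean ± SEM of two independent experiments, analysed by one-way ANOVA against DMSO.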

Jurkat [3] = assay: Effect on Ac-tubulin level in human Jurkat cells at 0.33 to 0.11 uM incubated for 6 hrs by Western blot analysis; type: functional, cell-based; conditions: dose 0.33-0.11 µM; summary of the method: as §1
Jurkat [4] = assay: Upregulation of Ac-HH3 level in human Jurkat cells incubated for 6 hrs by Western blot analysis; type: functional, cell-based
Summary of the method: (§2)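 Jurkat cells exposed to the indicated compound concentrations for 6 h. Ac-SMC3 and Ac-HH3 were detected by Western blot with GAPDH as loading control. Bands were quantified by densitometry and normalized to the DMSO-treated group. Data are mean ± SEM of two independent experiments, compared with DMSO by one-way ANOVA.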

HCT-116 [5] = assay: Upregulation of Ac-HH3 level in human HCT-116 cells incubated for 6 hrs by Western blot analysis; type: functional, cell-based; conditions: dose 0.004-3.3 µM
Summary of the method: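 HCT116 cells were incubated with graded concentrations for 6 h. Ac-HH3 was detected by Western blot with GAPDH as the loading control, then quantified by densitometry and normalized to DMSO-treated cells. Data are mean ± SEM of two independent experiments, compared against DMSO by one-way ANOVA.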

Jurkat [6] = assay: Upregulation of Ac-HH3 level in human Jurkat cells at 3.7 to […] uM incubated for 6 hrs by Western blot analysis; type: functional, cell-based; conditions: dose 3.7-33.3 µM
HCT-116 [7] = assay: Induction of apoptosis in human HCT-116 cells assessed as late apoptotic cells at 10 uM measured after 48 hrs in presence of tert-butyl 2-(4-(4-((2,6-dioxopiperidin-3-yl)amino)phenyl)piperidin-1-yl)acetate by AnnexinV/FITC and PI staining based flow cytometry analysis (reference value: 1.96%); type: functional
HCT-116 [8] = assay: Induction of apoptosis in human HCT-116 cells assessed as viable cells at 10 uM measured after 48 hrs in presence of tert-butyl 2-(4-(4-((2,6-dioxopiperidin-3-yl)amino)phenyl)piperidin-1-yl)acetate by AnnexinV/FITC and PI staining based flow cytometry analysis (reference value: 91.3%); type: functional; conditions: read-out: Activity
Jurkat [9] = assay: Effect on AcHH4 level on human Jurkat cells at 10 uM measured after 48 hrs by Western blot analysis; type: functional, cell-based
Jurkat [10] = assay: Upregulation of Ac-SMC3 level in human Jurkat cells at high concentration incubated for 6 hrs by Western blot analysis; type: functional, cell-based; summary of the method: as §2
[11] = biological target: Protein cereblon/Histone deacetylase 8 (Homo sapiens) (UniProt Q9BY41+Q96SW2); assay: PROTAC activity at CRBN/HDAC8 in human Jurkat cells assessed as induction of HDAC8 degradation at 10 uM measured after 48 hrs by Western blot analysis; type: cell-based
Protein cereblon/Histone deacetylase 8 (Homo sapiens), sequence (Q96SW2 whole entry, looked up): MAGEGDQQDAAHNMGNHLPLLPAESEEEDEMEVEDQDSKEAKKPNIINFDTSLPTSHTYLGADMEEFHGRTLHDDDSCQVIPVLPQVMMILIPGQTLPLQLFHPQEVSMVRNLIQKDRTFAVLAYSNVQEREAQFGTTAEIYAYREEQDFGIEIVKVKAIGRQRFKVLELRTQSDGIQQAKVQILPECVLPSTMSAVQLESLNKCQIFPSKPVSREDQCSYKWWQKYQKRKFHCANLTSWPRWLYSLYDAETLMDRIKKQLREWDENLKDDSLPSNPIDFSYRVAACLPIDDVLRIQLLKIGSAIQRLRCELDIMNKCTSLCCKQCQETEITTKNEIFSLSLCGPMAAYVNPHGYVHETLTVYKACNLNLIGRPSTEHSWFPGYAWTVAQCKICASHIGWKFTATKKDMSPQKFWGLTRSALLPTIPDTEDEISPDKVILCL
Protein cereblon/Histone deacetylase 8 (Homo sapiens), sequence (Q9BY41 whole entry, looked up): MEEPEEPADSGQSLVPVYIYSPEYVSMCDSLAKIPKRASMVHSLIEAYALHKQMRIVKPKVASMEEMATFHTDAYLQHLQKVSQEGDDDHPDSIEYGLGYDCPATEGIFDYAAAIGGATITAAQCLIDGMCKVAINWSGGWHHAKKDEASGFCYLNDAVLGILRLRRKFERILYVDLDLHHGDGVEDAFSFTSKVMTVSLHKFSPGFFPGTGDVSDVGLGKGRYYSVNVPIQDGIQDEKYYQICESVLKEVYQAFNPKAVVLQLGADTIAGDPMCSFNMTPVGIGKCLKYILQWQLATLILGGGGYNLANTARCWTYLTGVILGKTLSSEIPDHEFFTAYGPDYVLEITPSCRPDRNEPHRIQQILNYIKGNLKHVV

HCT-116 [12] = assay: Induction of apoptosis in human HCT-116 cells assessed as necrotic cells at 10 uM measured after 48 hrs in presence of tert-butyl 2-(4-(4-((2,6-dioxopiperidin-3-yl)amino)phenyl)piperidin-1-yl)acetate by AnnexinV/FITC and PI staining based flow cytometry analysis (reference value: […]); type: functional
Jurkat [13] = assay: Upregulation of Ac-HH3 level in human Jurkat cells at high concentration incubated for 6 hrs by Western blot analysis; type: functional, cell-based; summary of the method: as §2
Jurkat [14] = assay: Effect on AcHH3 level on human Jurkat cells at 10 uM measured after 48 hrs by Western blot analysis; type: functional, cell-based
HCT-116 [15] = assay: Induction of apoptosis in human HCT-116 cells assessed as early apoptotic cells at 10 uM measured after 48 hrs in presence of tert-butyl 2-(4-(4-((2,6-dioxopiperidin-3-yl)amino)phenyl)piperidin-1-yl)acetate by AnnexinV/FITC and PI staining based flow cytometry analysis (reference value: 5.39%); type: functional
HCT-116 [16] = assay: Induction of apoptosis in human HCT-116 cells assessed as increase in caspase 3/7 activity at 5 uM incubated for 48 hrs in presence of tert-butyl 2-(4-(4-((2,6-dioxopiperidin-3-yl)amino)phenyl)piperidin-1-yl)acetate; type: functional, cell-based
Jurkat [17] = assay: Induction of apoptosis in human Jurkat cells assessed as increase in caspase 3/7 activity at 5 uM incubated for 48 hrs in presence of tert-butyl 2-(4-(4-((2,6-dioxopiperidin-3-yl)amino)phenyl)piperidin-1-yl)acetate; type: functional, cell-based
Jurkat [18] = assay: Upregulation of Ac-SMC3 level in human Jurkat cells at 1 uM measured after 6 hrs by Western blot analysis; type: functional, cell-based; summary of the method: as §2
HCT-116 [19] = assay: Induction of apoptosis in human HCT-116 cells assessed as increase in caspase 3/7 activity at 5 uM incubated for 48 hrs; type: functional, cell-based
Jurkat [20] = assay: Upregulation of Ac-HH3 level in human Jurkat cells at 1 uM measured after 6 hrs by Western blot analysis; type: functional, cell-based; summary of the method: as §2
Jurkat [21] = assay: Upregulation of Ac-tubulin level in human Jurkat cells at 1 uM measured after 6 hrs by Western blot analysis; type: functional, cell-based
Summary of the method: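 Jurkat cells were treated for 6 h at the indicated concentrations. Acetylated tubulin was probed by Western blot, with GAPDH as loading control.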

Jurkat [22] = assay: Upregulation of AcHH4 level on human Jurkat cells at 1 to 10 uM measured after 48 hrs by Western blot analysis; type: functional, cell-based; conditions: dose 1-10 µM
Jurkat [23] = assay: Induction of apoptosis in human Jurkat cells assessed as increase in caspase 3/7 activity at 5 uM incubated for 48 hrs; type: functional, cell-based
Jurkat [24] = assay: Upregulation of AcHH3 level on human Jurkat cells at 1 to 10 uM measured after 48 hrs by Western blot analysis; type: functional, cell-based; conditions: dose 1-10 µM
Jurkat [25] = assay: Upregulation of Ac-HH3 level in human Jurkat cells at 0.004 to 0.33 uM incubated for 6 hrs by Western blot analysis; type: functional, cell-based; conditions: dose 0.004-0.33 µM
Summary of the method: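 Jurkat cells were exposed to the compound for 6 h. Ac-SMC3, Ac-HH3, Ac-tubulin and HDAC8 were probed by Western blot with GAPDH as loading control. Ac-HH3 bands were quantified by densitometry and normalized to the DMSO-treated group. Values are mean ± SEM of two independent experiments, compared with DMSO by one-way ANOVA.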

Jurkat [26] = assay: Upregulation of Ac-HH3 level in human Jurkat cells at 0.4 to […] uM incubated for 24 hrs by Western blot analysis; type: functional, cell-based; conditions: dose 0.4-33.3 µM
Jurkat [27] = assay: Upregulation of Ac-HH4 level in human Jurkat cells at 0.4 to […] uM incubated for 24 hrs by Western blot analysis; type: functional, cell-based; conditions: dose 0.4-33.3 µM
THP-1 [28] = assay: cells; conditions: Homo sapiens, THP-1, 72 h
HCT-116 [29] = assay: Induction of apoptosis in human HCT-116 cells assessed as viable cells at 10 uM measured after 48 hrs in presence of N-(4-(2-Hexylhydrazine-1-carbonyl)benzyl)acetamide by AnnexinV/FITC and PI staining based flow cytometry analysis (reference value: 91.3%); type: functional; conditions: read-out: Activity
Jurkat [30] = assay: Antiproliferative activity against human Jurkat cells assessed as inhibition of cell growth measured after 72 hrs in presence of N-(4-(2-Hexylhydrazine-1-carbonyl)benzyl)acetamide by MTS assay; type: functional, cell-based
HCT-116 [31] = assay: Induction of apoptosis in human HCT-116 cells assessed as increase in caspase 3/7 activity at 5 uM incubated for 48 hrs in presence of N-(4-(2-Hexylhydrazine-1-carbonyl)benzyl)acetamide; type: functional, cell-based
HCT-116 [32] = assay: Induction of apoptosis in human HCT-116 cells assessed as late apoptotic cells at 10 uM measured after 48 hrs in presence of N-(4-(2-Hexylhydrazine-1-carbonyl)benzyl)acetamide by AnnexinV/FITC and PI staining based flow cytometry analysis (reference value: 1.96%); type: functional
HCT-116 [33] = assay: Antiproliferative activity against human HCT-116 cells assessed as inhibition of cell growth measured after 72 hrs in presence of N-(4-(2-Hexylhydrazine-1-carbonyl)benzyl)acetamide by MTS assay; type: functional, cell-based; conditions: HCT-116, 72 h
THP-1 [34] = assay: Antiproliferative activity against human THP-1 cells assessed as inhibition of cell growth measured after 72 hrs in presence of N-(4-(2-Hexylhydrazine-1-carbonyl)benzyl)acetamide by MTS assay; type: functional, cell-based; conditions: THP-1, 72 h
HCT-116 [35] = assay: Induction of apoptosis in human HCT-116 cells assessed as necrotic cells at 10 uM measured after 48 hrs in presence of N-(4-(2-Hexylhydrazine-1-carbonyl)benzyl)acetamide by AnnexinV/FITC and PI staining based flow cytometry analysis (reference value: […]); type: functional
Jurkat [36] = assay: Induction of apoptosis in human Jurkat cells assessed as increase in caspase 3/7 activity at 5 uM incubated for 48 hrs in presence of N-(4-(2-Hexylhydrazine-1-carbonyl)benzyl)acetamide; type: functional, cell-based
A549 = assay: Antiproliferative activity against human A549 cells assessed as inhibition of cell growth measured after 72 hrs in presence of N-(4-(2-Hexylhydrazine-1-carbonyl)benzyl)acetamide by MTS assay; type: functional, cell-based; conditions: A549, 72 h
HCT-116 [37] = assay: Induction of apoptosis in human HCT-116 cells assessed as early apoptotic cells at 10 uM measured after 48 hrs in presence of N-(4-(2-Hexylhydrazine-1-carbonyl)benzyl)acetamide by AnnexinV/FITC and PI staining based flow cytometry analysis (reference value: 5.39%); type: functional

SMILES: CCCCCCNNC(=O)c1ccc(CNC(=O)CN2CCC(c3ccc(NC(C)=O)cc3)CC2)cc1
- Activity (HCT-116 [1]): inactive
- Activity (THP-1 [2]): Active
- Activity (Jurkat [3]): inactive
- Activity (Jurkat [4]): Dose-Dependent Effect
- Activity (HCT-116 [5]): Dose-Dependent Effect

SMILES: CCCCCCN(NC(=O)c1ccc(CNC(=O)CN2CCC(c3ccc(NC4CCC(=O)NC4=O)cc3)CC2)cc1)C(=O)OC(C)(C)C (centres undefined)
- Activity (Jurkat [6]): inactive

SMILES: CCCCCCNNC(=O)c1ccc(CNC(C)=O)cc1
- Activity (HCT-116 [7]): 3.87%
- viability at 10 µM (HCT-116 [8]): 73.2%
- Activity (Jurkat [9]): inactive
- Activity (Jurkat [10]): Active
- Activity [11]: inactive
- Activity (HCT-116 [12]): 3.33%
- Activity (Jurkat [13]): Active
- Activity (Jurkat [14]): inactive
- Activity (HCT-116 [15]): 19.6%
- Activity (HCT-116 [16]): inactive
- Activity (Jurkat [17]): inactive
- Activity (Jurkat [18]): inactive

SMILES: O=C(CCCCCCC(=O)Nc1ccccc1)NO
- Activity (HCT-116 [19]): Active
- Activity (Jurkat [20]): Active
- Activity (Jurkat [21]): Active
- Activity (Jurkat [22]): Active
- Activity (Jurkat [23]): Active
- Activity (Jurkat [24]): Active
- Activity (Jurkat [18]): inactive
- Activity (Jurkat [25]): Active

SMILES: COc1ccc(Cn2ccc3ccc(C(=O)NO)cc32)cc1
- Activity (Jurkat [26]): inactive
- Activity (Jurkat [27]): inactive

SMILES: Nc1ccccc1NC(=O)c1ccc(CNC(=O)OCc2cccnc2)cc1 [ENTINOSTAT]
- IC50 (THP-1 [28]): 2.3 µM

SMILES: CC(C)(C)OC(=O)CN1CCC(c2ccc(NC3CCC(=O)NC3=O)cc2)CC1 (centres undefined)
- viability at 10 µM (HCT-116 [29]): 73.2%
- IC50 (Jurkat [30]): > 33.3 µM
- Activity (HCT-116 [31]): inactive
- Activity (HCT-116 [32]): 3.87%
- IC50 (HCT-116 [33]): > 33.3 µM
- IC50 (THP-1 [34]): > 33.3 µM
- Activity (HCT-116 [35]): 3.33%
- Activity (Jurkat [36]): inactive
- IC50 (A549): > 33.3 µM
- Activity (HCT-116 [37]): 19.6%
